These results are taken from article PMC7226180 (Cancer Science, 2020).

The structures appear in SMILES notation. Where two headings read alike, the source gives them in different places. Marks after values point to notes of the source that are not given here.

The test system of one data set is T‐47D. Nature of the data set: cells. The following applies: Homo sapiens, T47D, 144 h, read-out: Proliferation inhibition IC50 (mean ± SD). The data set is classed as cell-based.
The test system of data set [1] is ER+ metastatic breast cancer. The note with it: patients, cited from earlier work.
In a further data set the test system is SW620. The data set is described as follows: cells. Format: cell-based. The note with it: Homo sapiens, SW-620, 144 h, read-out: Proliferation inhibition IC50 (mean ± SD).
Data set [2] deals with Rb^Ser780 phosphorylation in MCF‐7 cells. The data set is described as follows: Western blot of Rb, p‐Rb Ser780 and cyclin D1. The data set is classed as cell-based. The following applies: MCF‐7, 24 h; for Rb^Ser780 phosphorylation and total Rb protein levels: dose‐dependent. The procedure, abridged:
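MCF-7 cells were treated with a range of test compound concentrations for 24 h, then lysed in buffer containing phosphatase inhibitors. Lysates were separated, transferred and probed for Rb, p-Rb Ser780 and cyclin D, with β-tubulin or β-actin as loading controls. Bands were detected by HRP luminol chemiluminescence.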
(A western blot detects proteins with antibodies after separation by electrophoresis.)

Another data set deals with A549. Nature of the data set: cells. Format: cell-based. The note with it: Homo sapiens, A549, 144 h, read-out: Proliferation inhibition IC50 (mean ± SD).
The subject of another data set is MCF‐7 xenograft. The data set is described as follows: MCF‐7 s.c. human tumor xenograft. Format: in vivo, BALB/c nude mice. The following applies: 50 mg/kg; for TGI: MCF‐7 s.c. xenograft, i.g., QD 21 d; for Mean tumor size: MCF‐7 xenograft, day 20 (vehicle 703 mm^3). On the technique in general: A xenograft is tissue or cells of one species grown in another, often human tumour cells in immunodeficient mice.

Another data set has as its system MCF‐7/ARO xenograft. The data set is described as follows: MCF‐7/ARO s.c. human tumor xenograft, single agents. Format: in vivo, BALB/c nude mice. The note with it: MCF‐7/ARO s.c. xenograft, i.g., QD 21 d, 150 mg/kg.
Another data set relates to Calu‐3. Nature of the data set: cells. Format: cell-based. The note with it: Homo sapiens, Calu-3, 144 h, read-out: Proliferation inhibition IC50 (mean ± SD).
The next data set has as its system MV‐4‐11. The data set is described as follows: cells. The note with it: Homo sapiens, MV4-11, 144 h, read-out: Proliferation inhibition IC50 (mean ± SD). Format: cell-based.
In a further data set the test system is MCF‐7 cells. The data set is described as follows: Senescence assay. Format: cell-based. The note with it: MCF‐7, 12‐day exposure, dose‐dependent. The procedure, abridged:
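MCF-7 cells grown at 37°C, 5% CO₂ in DMEM or RPMI-1640 with 10% FBS. Seeded in 6-well plates and exposed to the test compound at the indicated concentrations, or vehicle, for 12 days. Then stained with SA-β-galactosidase staining solution following the kit instructions. Stocks were 10 mmol/L in DMSO.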

Data set [3] relates to recurrent Rb‐positive glioblastoma. The following applies: adult patients, phase II trial; cited from earlier work.
Another data set concerns U87‐MG xenograft. Nature of the data set: U87‐MG s.c. human tumor xenograft. The data set is classed as in vivo, BALB/c nude mice. The note with it: i.g., QD 18 d, 50 mg/kg.
The next data set has as its system MCF‐7/ARO. The data set is described as follows: cells. Format: cell-based. The following applies: 144 h, read-out: Proliferation inhibition IC50 (mean ± SD).
The subject of a further data set is ES‐2. The data set is described as follows: cells. Format: cell-based. The following applies: Homo sapiens, ES-2, 144 h, read-out: Proliferation inhibition IC50 (mean ± SD).
For another data set, the system named is Colo‐205 xenograft. The data set is described as follows: Colo‐205 s.c. human tumor xenograft. The data set is classed as in vivo, BALB/c nude mice. The note with it: Colo‐205 s.c. xenograft, i.g., QD 14 d, 50 mg/kg.
The next data set deals with LN‐18. The data set is described as follows: cells. Format: cell-based. The note with it: Homo sapiens, LN-18, 144 h, read-out: Proliferation inhibition IC50 (mean ± SD).
In data set [4] the test system is U87‐MG‐Luc human glioblastoma. Nature of the data set: U87‐MG‐Luc human glioblastoma orthotopic model. Format: in vivo, female BALB/c nude mice. The following applies: for Median survival time (mean ± SEM): 75 mg/kg (vehicle 30 ± 1 d); for Increase life span: 75 mg/kg, compared with vehicle. The method in brief: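 Female BALB/c nude mice, 6–8 weeks old, received 3 × 10⁵ U87-MG-Luc cells with 20% Matrigel. Cells were injected slowly into a skull hole about 2 mm right of the anterior fontanel and 1 mm ahead of the coronal. On day 8, mice were randomized by bioluminescence and dosed orally once daily. Survival was followed by Kaplan–Meier; life-span increase is relative to vehicle, with P by comparison to vehicle.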

Another data set concerns HepG2. The data set is described as follows: cells. The note with it: Homo sapiens, HepG2, 144 h, read-out: Proliferation inhibition IC50 (mean ± SD). Format: cell-based.
The test system of a further data set is MV4‐11 xenograft. Nature of the data set: MV4‐11 s.c. human tumor xenograft. Format: in vivo, BALB/c nude mice. The following applies: MV4‐11 s.c. xenograft, i.g., QD 20 d, 50 mg/kg.
For another data set, the system named is breast cancer. The following applies: cited from earlier work.
For data set [5], the system named is ER/progesterone receptor+/HER2− advanced breast cancer. The following applies: women, LY2835219 plus anastrozole or letrozole; cited from earlier work.
The next data set deals with MCF‐7. The data set is described as follows: cells. The note with it: Homo sapiens, MCF7, 144 h, read-out: Proliferation inhibition IC50 (mean ± SD). Format: cell-based.
The target of the next data set is CDK3 (Homo sapiens, UniProt Q00526). Nature of the data set: Enzymatic profiling, LANCE Ultra assay. The data set is classed as biochemical. In general terms: In TR-FRET formats the signal depends on donor and acceptor labels being close together.
CDK3, sequence (Q00526 whole entry): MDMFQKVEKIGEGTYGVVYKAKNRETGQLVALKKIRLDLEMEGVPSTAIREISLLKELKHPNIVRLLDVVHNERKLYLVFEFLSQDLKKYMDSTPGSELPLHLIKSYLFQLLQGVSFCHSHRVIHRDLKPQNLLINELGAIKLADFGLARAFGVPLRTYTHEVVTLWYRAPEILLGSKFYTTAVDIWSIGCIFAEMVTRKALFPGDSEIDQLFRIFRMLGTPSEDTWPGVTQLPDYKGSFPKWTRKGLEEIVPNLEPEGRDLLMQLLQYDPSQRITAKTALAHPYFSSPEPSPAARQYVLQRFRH
CDK3, sequence (P24864 whole entry, further chain): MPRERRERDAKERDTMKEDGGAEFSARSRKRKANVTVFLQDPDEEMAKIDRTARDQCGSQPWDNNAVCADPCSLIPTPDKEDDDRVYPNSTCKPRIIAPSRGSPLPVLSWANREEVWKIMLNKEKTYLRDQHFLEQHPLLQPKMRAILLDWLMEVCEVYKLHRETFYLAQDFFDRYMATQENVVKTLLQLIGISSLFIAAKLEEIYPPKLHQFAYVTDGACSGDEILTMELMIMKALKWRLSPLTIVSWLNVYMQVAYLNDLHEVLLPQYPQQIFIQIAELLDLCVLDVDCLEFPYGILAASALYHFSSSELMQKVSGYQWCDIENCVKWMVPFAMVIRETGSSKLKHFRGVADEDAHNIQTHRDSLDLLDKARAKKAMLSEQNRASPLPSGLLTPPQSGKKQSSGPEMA
Another data set is described as follows: in vivo. The arrangement: species or system female BALB/c nude mice.
Setting [6] is: female, BALB/c nude, mouse, in vivo, 75 mg/kg.

Regarding `CC(=O)c1c(C)c2cnc(Nc3ccc(N4CCNCC4)cn3)nc2n(C2CCCC2)c1=O` [Palbociclib, palbociclib], the IC50 with T‐47D was 1120 ± 686 nM; with SW620 it was 268 ± 36.8 nM; with A549, 795 ± 34.5 nM; in the data set on Calu‐3, greater than 10000 nM; in the data set with MV‐4‐11, 43.1 ± 9.5 nM; with MCF‐7/ARO, 374 ± 48.7 nM. Also, the values for the IC50 with ES‐2, with LN‐18 and with HepG2 were 53.4 ± 1.3 nM, 112 ± 25.6 nM and 60.6 ± 9 nM, respectively. Besides, in data set [1] (palbociclib together with letrozole), the “Disease‐free survival” value is on record as 20.2 months. Further, the “Expression of cyclin D1” value in data set [2] is given as “without significantly altering”. Besides, the “Rb^Ser780 phosphorylation and total Rb protein levels” value in data set [2] is recorded as “significant decrease”. The TGI in the data set on MCF‐7 xenograft was 84%; in the data set with MCF‐7/ARO xenograft, 67^** %; in the data set with U87‐MG xenograft it was 96^** %; with Colo‐205 xenograft it was 93^** %; with MV4‐11 xenograft, 68^** %. For the same compound, the Mean tumor size in the data set on MCF‐7 xenograft was found to be 256 mm^3. The “Cell senescence (SA‐β‐gal staining)” value in the data set with MCF‐7 cells is “could induce cell senescence”. Further, the “Single‐agent efficacy” value in [3] is recorded as “failed to achieve”. In addition, the “Median survival time (mean ± SEM)” value in data set [4] came to 35 ± 10 days. This compound also showed an Increase life span in data set [4] of 16.67%.
Consider `C[C@]12CC[C@@H]3c4ccc(O)cc4C[C@@H](CCCCCCCCC[S+]([O-])CCCC(F)(F)C(F)(F)F)[C@H]3[C@@H]1CC[C@@H]2O` (stereo partly drawn) [fulvestrant], for which the PFS in the data set with breast cancer (fulvestrant alone) is given as 9.3 months.
`N#Cc1ccc(C(c2ccc(C#N)cc2)n2cncn2)cc1` [Letrozole, letrozole]: in [1] (letrozole single‐agent treatment), the “Disease‐free survival” value is given as 10.2 months.
On to `CCN1CCN(Cc2ccc(Nc3ncc(F)c(-c4cc(F)c5nc(C)n(C(C)C)c5c4)n3)nc2)CC1` [LY2835219, abemaciclib], for which the PFS with breast cancer (LY2835219 plus fulvestrant) is recorded as 16.4 months. Moreover, the IC50 is 672 ± 119 nM with T‐47D; 283 ± 42.7 nM with SW620; 264 ± 28.4 nM with A549; 218 ± 8.7 nM with MCF‐7; 1000 ± 30 nM in the data set on Calu‐3; 79.8 ± 35.3 nM with MV‐4‐11. The IC50 at CDK3 was found to be 482 nM; in the data set on MCF‐7/ARO it was 327 ± 43.8 nM; in the data set with ES‐2, 27.8 ± 10.3 nM; in the data set on LN‐18, 244 ± 3 nM; with HepG2, 82.3 ± 20.4 nM. In addition, the “Expression of cyclin D1” value in data set [2] was “without significantly altering”. Also, in [2], the “Rb^Ser780 phosphorylation and total Rb protein levels” value is on record as “significant decrease”. Further, the “Objective response rate and PFS” value in [5] is recorded as “significantly improved”. Moreover, the TGI in the data set on MCF‐7 xenograft is reported as 114%; in the data set with MCF‐7/ARO xenograft, 67^** %; in the data set with U87‐MG xenograft, 131^**,## %; in the data set on Colo‐205 xenograft it was 82^** %; in the data set on MV4‐11 xenograft it was 54^**, # %. In the data set with MCF‐7 xenograft, this compound had a Mean tumor size of 94 mm^3. Also, the “Cell senescence (SA‐β‐gal staining)” value in the data set with MCF‐7 cells was “could induce cell senescence”. The “Levels in the plasma and brain compared with SPH3643” value in “in vivo” (24 hours after the final dose) was “markedly lower”. This compound also had a Kp at 1.5 h in “in vivo” (setting [6]) of 0.26 ± 0.13. The Kp at 24 h in the data set “in vivo” (setting [6]) is 0.27 ± 0.08. Also, the “Median survival time (mean ± SEM)” value in data set [4] amounted to 42 ± 2 days. Also, the Increase life span in data set [4] is reported as 40.00%.
